Assay results taken from ChEMBL document CHEMBL1759995, “Potential CRF1R PET imaging agents: N-fluoroalkyl-8-(6-methoxy-2-methylpyridin-3-yl)-2,7-dimethyl-N-alkylpyrazolo[1,5-a][1,3,5]triazin-4-amines” (Bioorg Med Chem Lett, 2011).

Legend:
[1] = Lipophilicity, log D of the compound in octanol-phosphate buffer at pH 7.4 by Shake flask method; type: physicochemical
Procedure, shortened: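 Shake-flask partitioning between 25 mM phosphate buffer (pH 7.4) and octanol, both pre-saturated by mixing and standing overnight. A 1.0 mg sample dissolved in 1 mL octanol and added to 50 mL octanol-saturated buffer.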

[2] = molecular target: T1, Corticotropin-releasing factor receptor 1 (Rattus norvegicus, UniProt P35353); experiment: Displacement of [125I]-o-CRF from CRF1 receptor in rat frontal cortex by rapid filtration technique; type: tissue-based
T1 sequence (P35353 whole entry): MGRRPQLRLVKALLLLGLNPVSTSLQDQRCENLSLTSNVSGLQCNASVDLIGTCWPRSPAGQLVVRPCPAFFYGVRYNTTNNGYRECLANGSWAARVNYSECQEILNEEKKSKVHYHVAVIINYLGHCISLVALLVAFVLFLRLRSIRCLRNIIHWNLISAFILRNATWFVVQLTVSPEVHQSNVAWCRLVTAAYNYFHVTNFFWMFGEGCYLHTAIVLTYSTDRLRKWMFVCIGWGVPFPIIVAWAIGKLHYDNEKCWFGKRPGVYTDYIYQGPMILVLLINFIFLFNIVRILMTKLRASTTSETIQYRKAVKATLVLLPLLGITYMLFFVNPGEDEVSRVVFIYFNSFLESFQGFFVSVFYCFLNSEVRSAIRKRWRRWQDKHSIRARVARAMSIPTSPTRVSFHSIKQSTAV
Procedure, shortened: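 Frozen rat frontal cortex homogenized in 50 mM HEPES (pH 7.0 at 23 °C) with MgCl2, EGTA, protease inhibitors, 0.005% Triton X-100, bacitracin and 0.1% ovalbumin; pellet washed twice by centrifugation at 32,000 g. Membranes (25 µg/well) incubated with 150 pM 125I-o-CRF and compounds 2 h at 21 °C. Bound ligand captured on PEI-treated GF/B filters, washed with ice-cold PBS/0.01% Triton. IC50 from inhibition of specific binding.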

| Compound | logD [1] | IC50 [2] |
| --- | --- | --- |
| COCCN(CCCF)c1nc(C)nc2c(-c3cnc(OC)nc3)c(C)nn12 | 3.2 | 390 nM |
| COCCN(CCCF)c1nc(C)nc2c(-c3cnc(OC)nc3OC)c(C)nn12 | 1.8 | > 10000 nM |
| COCCN(CCCF)c1nc(C)nc2c(-c3ccc(OC)nc3)c(C)nn12 | 3.4 | 35 nM |
| COc1ccc(-c2c(C)nn3c(N(CCC#N)CCCF)nc(C)nc23)c(C)n1 | 3.5 | 6.5 nM |
| CCN(CCF)c1nc(C)nc2c(-c3ccc(OC)nc3C)c(C)nn12 | 4.5 | 5.8 nM |
| CCN(CCCF)c1nc(C)nc2c(-c3ccc(OC)nc3C)c(C)nn12 | 4.8 | 1.6 nM |
| COCCN(CCF)c1nc(C)nc2c(-c3ccc(OC)nc3C)c(C)nn12 | 4.6 | 5.5 nM |
| COCCN(CCCF)c1nc(C)nc2c(-c3ccc(OC)nc3C)c(C)nn12 | 4.1 | 1.9 nM |
